From ChEMBL document CHEMBL1177679, “Design and synthesis of novel benzimidazole derivatives as inhibitors of hepatitis B virus” (Bioorg Med Chem, 2010) come the findings set out here.

What is called CC50 is the concentration that lowers cell viability or growth by half. A low value points to harm at low concentration. As a reminder, the IC50 is the concentration at which inhibition is half-maximal.

Data set [1] can be described thus: Cytotoxicity against human HepG2(2.2.15) cells after 8 days by MTT assay. It counts as cell-based. An outline of the steps:
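HepG2.2.15 cells in triplicate, exposed 8 days to various doses; media-only controls. MTT (5 g/L) added 4 h before end, cells lysed with 10% SDS/50% DMF pH 7.2, OD read at 570 nm 6 h later.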
A general note: Formazan colour is commonly taken as a measure of viable cells.

Data set [2] in a line: Selectivity index, ratio of CC50 for human HepG2(2.2.15) cells to IC50 for Hepatitis B virus. It counts as functional. The method, boiled down: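 SI calculated as CC50 (MTT, HepG2.2.15, 8 days) divided by IC50 for inhibition of cytoplasmic HBV-DNA synthesis (fluorescent PCR) in the same cells.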
For the next data set, the system named is Hepatitis B virus. Kind of data set: Antiviral activity against Hepatitis B virus infected in human HepG2(2.2.15) cells assessed as inhibition of viral cytoplasmic DNA synthesis after 8 days by RT-PCR analysis. The settings on record: HepG2 2.2.15, 192 h. The data set is classed as functional, organism-based.

As to `Nc1ccn([C@@H]2CS[C@H](CO)O2)c(=O)n1` [LAMIVUDINE], in data set [1], the CC50 at 192 h amounted to 5000 nM. Moreover, the “Selectivity Index” value in data set [2] amounted to 31.3. Also, in the data set with Hepatitis B virus, the IC50 worked out at 160 nM.
